Laboratory results: ChEMBL document CHEMBL3120098, “Structure-activity relationship (SAR) optimization of 6-(indol-2-yl)pyridine-3-sulfonamides: identification of potent, selective, and orally bioavailable small molecules targeting hepatitis C (HCV) NS4B” (J Med Chem, 2014)

What was measured:
[1] = Oral bioavailability in Sprague-Dawley rat at 10 mg/kg; type: ADME, organism-based; conditions: in vivo
[2] = Clearance in Sprague-Dawley rat at 6 mg/kg, iv; type: ADME, organism-based; parameters: dose 6 mg/kg, route intravenous; conditions: in vivo
[3] = Toxicity in human HuH7 cells assessed as effect on GAPDH mRNA level; type: cell-based, Huh-7
In short: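 Run in parallel with replicon assay in Con1 replicon Huh-7 cells (0.5% DMSO, 37 °C); endogenous GAPDH mRNA quantified by TaqMan RT-PCR; highest concentration tested 10000 nM.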

[4] = Terminal half life in beagle dog at 2.5 mg/kg, iv; type: ADME, organism-based, Canis lupus familiaris; parameters: dose 2.5 mg/kg, route intravenous; conditions: in vivo, read-out: beta t1/2 (converted)
[5] = AUC (0 to infinity) in Sprague-Dawley rat at 10 mg/kg, po; type: ADME, organism-based; parameters: time infinity, dose 10 mg/kg, route oral; conditions: plasma
[6] = Ratio of drug level in liver to plasma in Sprague-Dawley rat at 10 mg/kg, po after 6 hrs; type: ADME, organism-based; parameters: dose 10 mg/kg, route oral
In short: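 Male Sprague-Dawley rats, 10 mg/kg PO suspension in 0.4% hydroxypropyl methylcellulose; liver and plasma drug levels measured at 6 h, expressed as liver/plasma ratio.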

Canis familiaris [7] = assay: (§1) AUC (0 to infinity) in beagle dog at 5 mg/kg, po; type: ADME, organism-based, Canis lupus familiaris, Plasma; parameters: dose 5 mg/kg, route oral, time infinity; conditions: in vivo
Canis familiaris [8] = assay: (§2) Oral bioavailability in beagle dog at 5 mg/kg; type: ADME, organism-based, Canis lupus familiaris; conditions: in vivo
[9] = Ratio of EC50 for HCV1b Con1 to plasma concentration in Sprague-Dawley rat at 10 mg/kg, po after 6 hrs
[10] = AUC (0 to infinity) in cynomolgus monkey at 5 mg/kg, po; type: ADME, organism-based, Macaca fascicularis; parameters: time infinity, dose 5 mg/kg, route oral; conditions: plasma
[11] = AUC (0 to 6 hrs) in Sprague-Dawley rat at 10 mg/kg, po; type: ADME, organism-based; parameters: time < 6 hr, dose 10 mg/kg, route oral; conditions: plasma
Hepatitis C virus [12] = assay: Antiviral activity against HCV1b Con1 infected in human HuH7 cells assessed as inhibition of viral RNA replication by RT-PCR analysis; type: functional, organism-based, Hepacivirus hominis; conditions: isolate Con1, Huh-7
[13] = Oral bioavailability in cynomolgus monkey at 5 mg/kg; type: ADME, organism-based, Macaca fascicularis; conditions: in vivo
[14] = Terminal half life in Sprague-Dawley rat at 6 mg/kg, iv; type: ADME, organism-based; parameters: dose 6 mg/kg, route intravenous; conditions: in vivo, read-out: beta t1/2 (converted)
[15] = Clearance in cynomolgus monkey at 2.5 mg/kg, iv; type: ADME, organism-based, Macaca fascicularis; parameters: dose 2.5 mg/kg, route intravenous; conditions: in vivo
[16] = Terminal half life in cynomolgus monkey at 2.5 mg/kg, iv; type: ADME, organism-based, Macaca fascicularis; parameters: dose 2.5 mg/kg, route intravenous; conditions: in vivo, read-out: beta t1/2 (converted)
Rattus norvegicus [17] = assay: Drug metabolism in bile duct cannulated rat assessed as 6-(3-cyano-1-cyclobutyl-6-(difluoromethoxy)-5-fluoro-1H-indol-2-yl)pyridine-3-sulfonamide formation in plasma at 5 mg/kg; type: ADME, organism-based; parameters: dose 5 mg/kg; conditions: in vivo
Hepatocyte [18] = assay: Induction of CYP3A4 mRNA expression in human hepatocytes at 5 uM relative to rifampicin; type: ADME, cell-based
In short: (§3)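 Cryopreserved cultured human hepatocytes incubated 3 days with compound at several concentrations; CYP3A4 enzyme activity and mRNA expression measured, expressed as percent induction relative to rifampicin.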

Canis familiaris [19] = species: Canis familiaris; assay: Drug metabolism in bile duct cannulated dog assessed as GSH adduct formation; type: ADME, organism-based, Canis lupus familiaris; conditions: in vivo
[20] = Volume of distribution at steady state in cynomolgus monkey at 2.5 mg/kg, iv and 5 mg/kg, po; type: ADME, organism-based, Macaca fascicularis; conditions: in vivo, read-out: Vdss
[21] = Ratio of EC50 for HCV1b Con1 to plasma concentration in beagle dog at 5 mg/kg, po after 8 hrs
Cytochrome P450 3A4 [22] = target: T1, Cytochrome P450 3A4 (Homo sapiens, UniProt P08684); assay: Inhibition of CYP3A4 in human liver microsomes; type: ADME
T1 sequence (P08684 whole entry): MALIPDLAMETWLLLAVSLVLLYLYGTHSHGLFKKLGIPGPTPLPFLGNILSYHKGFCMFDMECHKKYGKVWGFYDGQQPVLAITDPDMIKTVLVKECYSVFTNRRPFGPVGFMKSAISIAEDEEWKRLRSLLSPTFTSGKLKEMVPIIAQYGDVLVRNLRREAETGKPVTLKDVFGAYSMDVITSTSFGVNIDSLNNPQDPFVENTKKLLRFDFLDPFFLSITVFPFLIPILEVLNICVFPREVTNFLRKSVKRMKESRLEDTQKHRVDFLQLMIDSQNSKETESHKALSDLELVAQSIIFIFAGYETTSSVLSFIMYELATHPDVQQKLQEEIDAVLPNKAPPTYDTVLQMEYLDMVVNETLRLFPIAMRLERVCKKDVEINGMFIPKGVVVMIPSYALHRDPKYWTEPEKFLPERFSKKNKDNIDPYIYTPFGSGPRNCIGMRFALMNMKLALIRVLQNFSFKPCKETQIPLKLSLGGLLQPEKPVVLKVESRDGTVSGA

[23] = test system: Pregnane X receptor (Homo sapiens); assay: Activation of PXR (unknown origin) at 10 uM by reporter gene assay
[24] = Clearance in beagle dog at 2.5 mg/kg, iv; type: ADME, organism-based, Canis lupus familiaris; parameters: dose 2.5 mg/kg, route intravenous; conditions: in vivo
[25] = Volume of distribution at steady state in beagle dog at 2.5 mg/kg, iv and 5 mg/kg, po; type: ADME, organism-based, Canis lupus familiaris; conditions: in vivo, read-out: Vdss
[26] = Cmax in Sprague-Dawley rat at 10 mg/kg, po; type: ADME, organism-based; parameters: dose 10 mg/kg, route oral; conditions: in vivo
[27] = Volume of distribution at steady state in Sprague-Dawley rat at 6 mg/kg, iv and 10 mg/kg, po; type: ADME, organism-based; conditions: in vivo, read-out: Vdss
Rattus norvegicus [28] = assay: Toxicity in rat up to 2000 mg/kg/day; type: organism-based; conditions: in vivo
In short: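 Non-GLP 14-day rat safety study with daily dosing up to 2000 mg/kg/day.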

[29] = Ratio of EC50 for HCV1b Con1 to plasma concentration in Sprague-Dawley rat at 10 mg/kg, po after 8 hrs
Cytochrome P450 3A4 [30] = target: T1, Cytochrome P450 3A4; assay: Induction of CYP3A4 activity in human hepatocytes at 3 uM relative to rifampicin; type: ADME, cell-based, Hepatocyte; in short: as §3
[31] = as §1; type: ADME, organism-based, Canis lupus familiaris, Plasma; parameters: dose 5 mg/kg, route oral, time infinity; conditions: beagle, plasma
[32] = Cmax in beagle dog at 5 mg/kg, po; type: ADME, organism-based, Canis lupus familiaris; parameters: dose 5 mg/kg, route oral; conditions: in vivo
[33] = as §2; type: ADME, organism-based, Canis lupus familiaris; conditions: beagle, in vivo
Rattus norvegicus [34] = species: Rattus norvegicus; assay: Drug metabolism in bile duct cannulated rat assessed as 6-(3-cyano-5-fluoro-6-(1-hydroxyethyl)-1-(pyrimidin-2-yl)-1H-indol-2-yl)-N-((S)-1,1,1-trifluoropropan-2-yl)pyridine-3-sulfonamide level in plasma; type: ADME, organism-based
Hepatitis C virus [35] = assay: Antiviral activity against HCV1a H77S assessed as inhibition of viral replication; type: functional, organism-based, Hepacivirus hominis; conditions: genotype 1a H77S
Cytochrome P450 2C9 = Cytochrome P450 2C9 (Homo sapiens, UniProt P11712); assay: Inhibition of CYP2C9 in human liver microsomes; type: ADME
Sequence of Cytochrome P450 2C9 (P11712 whole entry): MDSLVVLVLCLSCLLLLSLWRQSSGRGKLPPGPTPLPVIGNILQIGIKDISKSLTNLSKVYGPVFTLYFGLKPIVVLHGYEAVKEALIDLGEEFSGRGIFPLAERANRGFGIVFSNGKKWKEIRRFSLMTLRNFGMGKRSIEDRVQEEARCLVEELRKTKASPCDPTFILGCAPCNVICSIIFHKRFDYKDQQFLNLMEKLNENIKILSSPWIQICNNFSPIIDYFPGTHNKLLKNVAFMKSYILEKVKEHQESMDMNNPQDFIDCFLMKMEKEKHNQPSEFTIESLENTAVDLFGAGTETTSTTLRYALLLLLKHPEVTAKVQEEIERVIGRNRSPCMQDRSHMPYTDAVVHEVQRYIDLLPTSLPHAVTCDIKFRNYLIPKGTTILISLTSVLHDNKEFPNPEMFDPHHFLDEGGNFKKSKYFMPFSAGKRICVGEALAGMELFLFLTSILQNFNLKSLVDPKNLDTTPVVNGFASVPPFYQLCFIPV

Rattus norvegicus [36] = species: Rattus norvegicus; assay: Drug metabolism in bile duct cannulated rat assessed as 6-(3-cyano-5-fluoro-6-(1-hydroxyethyl)-1-(pyrimidin-2-yl)-1H-indol-2-yl)pyridine-3-sulfonamide level in plasma; type: ADME, organism-based
Rattus norvegicus [37] = species: Rattus norvegicus; assay: Drug metabolism in bile duct cannulated rat assessed as 6-(3-cyano-6-ethyl-5-fluoro-1-(pyrimidin-2-yl)-1H-indol-2-yl)pyridine-3-sulfonamide level in plasma; type: ADME, organism-based
[38] = Ratio of EC50 for HCV1b Con1 to plasma concentration in cynomolgus monkey at 5 mg/kg, po after 8 hrs
Cytochrome P450 3A4 [39] = target: T1, Cytochrome P450 3A4; assay: Induction of CYP3A4 activity in human hepatocytes at 5 uM relative to rifampicin; type: ADME, cell-based, Hepatocyte; in short: as §3
[40] = Cmax in cynomolgus monkey at 5 mg/kg, po; type: ADME, organism-based, Macaca fascicularis; parameters: dose 5 mg/kg, route oral; conditions: in vivo
Hepatocyte [41] = assay: Induction of CYP3A4 mRNA expression in human hepatocytes at 3 uM relative to rifampicin; type: ADME, cell-based; in short: as §3
Cytochrome P450 2D6 = Cytochrome P450 2D6 (Homo sapiens, UniProt P10635); assay: Inhibition of CYP2D6 in human liver microsomes; type: ADME
Sequence of Cytochrome P450 2D6 (P10635 whole entry): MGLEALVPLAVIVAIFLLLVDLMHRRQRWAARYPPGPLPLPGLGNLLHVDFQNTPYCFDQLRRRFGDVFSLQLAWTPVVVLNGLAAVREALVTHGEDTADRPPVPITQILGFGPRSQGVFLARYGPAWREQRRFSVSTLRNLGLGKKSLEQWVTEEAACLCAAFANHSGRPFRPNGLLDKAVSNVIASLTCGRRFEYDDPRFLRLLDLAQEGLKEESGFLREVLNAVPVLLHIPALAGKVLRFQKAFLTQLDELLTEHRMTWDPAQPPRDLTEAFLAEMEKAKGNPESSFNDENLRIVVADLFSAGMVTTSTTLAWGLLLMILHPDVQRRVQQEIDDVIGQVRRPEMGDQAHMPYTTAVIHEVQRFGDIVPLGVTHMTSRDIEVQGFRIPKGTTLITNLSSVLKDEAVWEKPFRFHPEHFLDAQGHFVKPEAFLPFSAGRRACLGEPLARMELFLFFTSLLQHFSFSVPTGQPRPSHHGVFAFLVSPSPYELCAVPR

Rhesus monkey = assay: Drug metabolism in bile duct cannulated monkey assessed as GSH adduct formation; type: ADME, organism-based, Macaca mulatta; conditions: in vivo

C[C@H](NS(=O)(=O)c1ccc(-c2c(C#N)c3cc(F)c(OC(F)F)cc3n2C2CCC2)nc1)C(F)(F)F
bioavailability [1]: 49% | clearance [2]: 3 mL/min/kg | IC50 [3]: 9.1 µM | half-life [4]: 149 h | AUC(0-inf) [5]: 24.8 µM·h | Kp at 6 h [6]: 11.4 | AUC (Canis familiaris [7]): 24.79 µM·h | F (Canis familiaris [8]): 91% | Ratio [9]: 277 | AUC(0-inf) [10]: 24.8 µM·h | AUC(0-t) at 6 h [11]: 13.4 µM·h | EC50 (Hepatitis C virus [12]): 0.007 µM | bioavailability [13]: 35% | half-life [14]: 11 h | clearance [15]: 2.2 mL/min/kg | half-life [16]: 22 h | Drug metabolism (Rattus norvegicus [17]): Active

CCc1cc2c(cc1F)c(C#N)c(-c1ccc(S(=O)(=O)N[C@@H](C)C(F)(F)F)cn1)n2-c1ncccn1
Activity (Hepatocyte [18]): 15.4% | Drug metabolism (Canis familiaris [19]): Not Active | Vd [20]: 3.8 L/kg | Ratio [21]: 460 | bioavailability [1]: 62% | IC50 (Cytochrome P450 3A4 [22]): > 10 µM | Activity [23]: 37% | clearance [24]: 4.6 mL/min/kg | Vd [25]: 2.1 L/kg | Cmax [26]: 2400 nM | clearance [2]: 10.1 mL/min/kg | Vd [27]: 3.9 L/kg | IC50 [3]: > 10 µM | half-life [4]: 8.9 h | AUC(0-inf) [5]: 20 µM·h | Activity (Rattus norvegicus [28]): Non-toxic | Ratio [29]: 325 | Kp at 6 h [6]: 25 | Activity (Cytochrome P450 3A4 [30]): 6% | AUC(0-inf) [31]: 29 µM·h | Cmax [32]: 4000 nM | bioavailability [33]: 78% | Drug metabolism (Rattus norvegicus [34]): Active | Ratio [9]: 342 | EC50 (Hepatitis C virus [35]): 0.007 µM | IC50 (Cytochrome P450 2C9): > 10 µM | Drug metabolism (Rattus norvegicus [36]): Active | Drug metabolism (Rattus norvegicus [37]): Active | Ratio [38]: 50 | AUC(0-inf) [10]: 3.1 µM·h | AUC(0-t) at 6 h [11]: 8.16 µM·h | EC50 (Hepatitis C virus [12]): 0.002 µM | Activity (Cytochrome P450 3A4 [39]): 9% | bioavailability [13]: 18% | half-life [14]: 7.5 h | Cmax [40]: 540 nM | clearance [15]: 11 mL/min/kg | Activity (Hepatocyte [41]): 9.8% | half-life [16]: 8 h | IC50 (Cytochrome P450 2D6): > 10 µM | Drug metabolism (Rhesus monkey): Not Active
